For 22 compounds, inhibition and IC50 results are on record in ChEMBL document CHEMBL3352213, “Development of dual targeting inhibitors against aggregations of amyloid-β and tau protein” (Eur J Med Chem, 2014).

The inhibition is the percentage by which the read-out fell short of the control. The low end stands for a weak effect, the high end for a strong effect. The term IC50 denotes the concentration at which inhibition is half-maximal. A high value points to lower potency.

Experiment [1] deals with T1, Amyloid-beta precursor protein (Homo sapiens, UniProt P05067). Nature of the experiment: Inhibition of amyloid beta (1-42) aggregation (unknown origin) at 10 uM after 24 hrs by thioflavin T fluorescence method.
Experiment [2] deals with T1, Amyloid-beta precursor protein. Nature of the experiment: Inhibition of amyloid beta (1-42) aggregation (unknown origin) after 24 hrs by thioflavin T fluorescence method.
Experiment [3] addresses T2, Microtubule-associated protein tau (Homo sapiens, UniProt P10636). Kind of experiment: Inhibition of His-tagged human brain tau 3R MBD aggregation after 16 hrs by thioflavin T fluorescence method.
In experiment [4] the target is T2, Microtubule-associated protein tau. Kind of experiment: Inhibition of His-tagged human brain tau 3R MBD aggregation at 10 uM after 16 hrs by thioflavin T fluorescence method. Put shortly: (§1)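 His-tagged 3R MBD tau expressed in E. coli BL21(DE3), purified by Ni-chelate chromatography, dialysed against ammonium acetate and freeze-dried. Tau 10 μM plus heparin 10 μM in 50 mM Tris–HCl pH 7.6 with compound (0.1–10 μM, DMSO), incubated 37 °C 16 h in the dark. Background fluorescence read first, then 10 μM ThT added; ThT fluorescence at ex 440/em 486 nm.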

Experiment [5] addresses T1, Amyloid-beta precursor protein. Kind of experiment: Inhibition of amyloid beta (1-42) aggregation (unknown origin) at 1 uM after 24 hrs by thioflavin T fluorescence method.
Experiment [6] has as its target T2, Microtubule-associated protein tau. Nature of the experiment: Inhibition of His-tagged human brain tau 3R MBD aggregation at 1 uM after 16 hrs by thioflavin T fluorescence method. Put shortly:
as §1

T1 sequence (P05067 whole entry): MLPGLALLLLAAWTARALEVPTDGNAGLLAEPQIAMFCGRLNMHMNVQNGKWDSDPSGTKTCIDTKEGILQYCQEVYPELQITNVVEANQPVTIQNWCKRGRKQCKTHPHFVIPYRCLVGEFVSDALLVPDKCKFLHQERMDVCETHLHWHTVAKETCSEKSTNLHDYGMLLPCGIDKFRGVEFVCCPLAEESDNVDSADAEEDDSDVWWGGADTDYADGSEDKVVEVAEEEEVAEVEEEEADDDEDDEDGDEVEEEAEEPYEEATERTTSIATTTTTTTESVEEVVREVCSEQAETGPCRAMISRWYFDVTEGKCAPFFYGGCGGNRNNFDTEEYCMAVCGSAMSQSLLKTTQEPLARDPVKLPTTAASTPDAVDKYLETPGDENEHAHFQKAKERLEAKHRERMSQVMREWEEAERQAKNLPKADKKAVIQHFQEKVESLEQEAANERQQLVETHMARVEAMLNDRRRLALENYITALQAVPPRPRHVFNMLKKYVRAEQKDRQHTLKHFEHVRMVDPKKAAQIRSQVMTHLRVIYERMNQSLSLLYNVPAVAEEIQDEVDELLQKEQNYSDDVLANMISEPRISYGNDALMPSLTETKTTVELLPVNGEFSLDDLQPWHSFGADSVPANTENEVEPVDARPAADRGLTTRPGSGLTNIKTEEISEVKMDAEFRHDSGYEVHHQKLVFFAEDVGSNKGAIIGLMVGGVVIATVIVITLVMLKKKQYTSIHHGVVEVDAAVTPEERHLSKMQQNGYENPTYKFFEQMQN
T2 sequence (P10636 whole entry): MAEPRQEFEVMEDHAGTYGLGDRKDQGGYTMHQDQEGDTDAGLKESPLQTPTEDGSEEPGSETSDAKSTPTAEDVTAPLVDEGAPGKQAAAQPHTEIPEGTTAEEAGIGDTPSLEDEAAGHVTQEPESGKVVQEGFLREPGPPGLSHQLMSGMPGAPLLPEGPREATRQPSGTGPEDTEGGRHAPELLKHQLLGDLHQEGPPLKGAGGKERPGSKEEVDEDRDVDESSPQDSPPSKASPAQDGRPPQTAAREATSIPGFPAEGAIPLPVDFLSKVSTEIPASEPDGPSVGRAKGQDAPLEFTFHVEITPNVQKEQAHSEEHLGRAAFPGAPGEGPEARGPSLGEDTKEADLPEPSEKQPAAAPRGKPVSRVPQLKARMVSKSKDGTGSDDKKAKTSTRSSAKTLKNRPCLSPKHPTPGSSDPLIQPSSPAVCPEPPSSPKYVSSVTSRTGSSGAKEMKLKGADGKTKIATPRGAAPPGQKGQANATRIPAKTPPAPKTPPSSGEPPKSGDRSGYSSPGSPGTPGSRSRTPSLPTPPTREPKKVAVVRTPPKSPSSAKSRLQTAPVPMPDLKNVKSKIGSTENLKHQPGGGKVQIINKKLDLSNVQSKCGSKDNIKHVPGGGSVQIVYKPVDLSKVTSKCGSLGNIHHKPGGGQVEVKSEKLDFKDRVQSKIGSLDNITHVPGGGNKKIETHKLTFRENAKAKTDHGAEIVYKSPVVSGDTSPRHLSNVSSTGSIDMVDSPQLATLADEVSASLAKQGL

With `CC(C)(C)n1c2cc(-c3ccc(N(c4ccccc4)c4ccccc4)cc3)sc2c2sc(-c3ccc(C=C(C#N)C#N)s3)cc21`, the inhibition in experiment [1] came out at 16%; in experiment [4], 18%. Moreover, the half-inhibitory concentration (IC50) in experiment [2] and in experiment [3] was more than 10 µM in each case.
On to `COc1ccc(-c2cc3c(s2)c2sc(-c4ccc(/C=C(\C#N)C(N)=O)s4)cc2n3C(C)(C)C)cc1`, for which the figures for the IC50 in experiment [2] and in experiment [3] were 0.55 µM and 0.3 µM, respectively.
`O=Cc1ccc(-c2ccc(-c3ccc(N(c4ccccc4)c4ccccc4)cc3)s2)s1`: the results for the IC50 in experiment [2] and in experiment [3] were 7.1 µM and more than 10 µM, respectively. Further, the inhibition in experiment [4] was 12%.
As to `O=Cc1ccc(-c2ccc(-c3ccc(N(c4ccccc4)c4ccccc4)cc3)c3nsnc23)s1`, the inhibition in experiment [1] was found to be 44%; in experiment [4], 11%. Also, the IC50 in experiment [2] and in experiment [3] was more than 10 µM throughout.
Regarding `CC(C)(C)n1c2cc(-c3ccc(N(c4ccccc4)c4ccccc4)cc3)sc2c2sc(-c3ccc(C=O)s3)cc21`, the figures for the inhibition in experiment [1] and in experiment [4] were 36% and 15%, respectively. For the same compound, the half-maximal inhibitory concentration (IC50) in experiment [2] and in experiment [3] was more than 10 µM in each case.
Regarding `N#C/C(=C\c1ccc(-c2ccc(-c3ccc(N(c4ccccc4)c4ccccc4)cc3)s2)s1)C(=O)O`, the IC50 in experiment [2] was less than 0.41 µM; in experiment [3] it was 1.7 µM. The compound also had an inhibition in experiment [5] of 82%.
Turning to `O=C1NC(=O)C(=Cc2ccc(-c3ccc(-c4ccc(N(c5ccccc5)c5ccccc5)cc4)s3)s2)C(=O)N1`, the inhibition is 0% in experiment [1] and 12% in experiment [4]. For the same compound, the 50% inhibitory concentration (IC50) in experiment [2] and in experiment [3] was more than 10 µM throughout.
In the case of `O=Cc1ccc(-c2ccc(-c3ccc4[nH]ccc4c3)s2)s1`, the inhibition in experiment [1] is 46%. In addition, the IC50 was more than 10 µM in experiment [2] and 1.6 µM in experiment [3].
Take `N#C/C(=C\c1ccc(-c2ccc(-c3ccc(N(c4ccccc4)c4ccccc4)cc3)c3nsnc23)s1)C(N)=O`: the figures for the inhibition in experiment [1] and in experiment [4] were 46% and 24%, respectively. Also, the concentration for half-maximal inhibition (IC50) in experiment [2] and in experiment [3] was more than 10 µM in each case.
For the compound `N#CC(C#N)=Cc1ccc(-c2ccc(-c3ccc(N(c4ccccc4)c4ccccc4)cc3)s2)s1`, the inhibition in experiment [1] amounted to 43%; in experiment [4], 14%. The IC50 in experiment [2] and in experiment [3] was more than 10 µM each time.
Regarding `CN(C)c1ccc2nc3ccc(N)cc3[s+]c2c1`, the half-maximal inhibitory concentration (IC50) in experiment [2] and in experiment [3] was less than 3 µM throughout.
`COc1ccc(-c2cc3c(s2)c2sc(-c4ccc(C=C(C#N)C#N)s4)cc2n3C(C)(C)C)cc1`: the inhibition was 18% in experiment [1] and 27% in experiment [4]. Further, the IC50 in experiment [2] and in experiment [3] was more than 10 µM each time.
`CN(C)c1ccc2nc3ccc(=[N+](C)C)cc-3sc2c1` [METHYLENE BLUE CATION] had an IC50 in experiment [2] of 0.55 µM.
On to `COc1ccc(-c2cc3c(s2)c2sc(-c4ccc(C=O)s4)cc2n3C(C)(C)C)cc1`, for which the inhibition in experiment [6] is 74%; in experiment [5], 61%. Besides, the half-maximal inhibitory concentration (IC50) was found to be 0.38 µM in experiment [2] and 0.29 µM in experiment [3].
Consider `CN1C(=O)C(=Cc2ccc(-c3ccc(-c4ccc(N(c5ccccc5)c5ccccc5)cc4)s3)s2)C(=O)N(C)C1=O`, for which the inhibition in experiment [1] was 18%; in experiment [4], 7%. In addition, the 50% inhibitory concentration (IC50) in experiment [2] and in experiment [3] was more than 10 µM in each case.
With `COc1ccc(-c2ccc(-c3ccc(C=C(C#N)C#N)s3)s2)cc1`, the 50% inhibitory concentration (IC50) in experiment [2] was less than 1 µM; in experiment [3], more than 10 µM. The inhibition in experiment [5] was found to be 78%; in experiment [4], 28%.
Regarding `COc1ccc(-c2ccc(-c3ccc(C=O)s3)s2)cc1`, the inhibition is 0% in experiment [1] and 18% in experiment [4]. The IC50 in experiment [2] and in experiment [3] was more than 10 µM in each case.
`N#C/C(=C\c1ccc(-c2ccc(-c3ccc(N(c4ccccc4)c4ccccc4)cc3)s2)s1)C(N)=O`: the 50% inhibitory concentration (IC50) is 1.5 µM in experiment [2] and more than 10 µM in experiment [3]. Besides, the inhibition in experiment [4] is 29%.
In the case of `O=c1c(O)c(-c2ccc(O)c(O)c2)oc2c(O)c(O)cc(O)c12` [GOSSYPETIN], the concentration for half-maximal inhibition (IC50) in experiment [2] and in experiment [3] was less than 3 µM in each case.
Regarding `CNc1ccc2nc3ccc(N(C)C)cc3[s+]c2c1`, the concentration for half-maximal inhibition (IC50) in experiment [2] and in experiment [3] was less than 3 µM in each case.
Consider `CC(C)(C)n1c2cc(-c3ccc(N(c4ccccc4)c4ccccc4)cc3)sc2c2sc(-c3ccc(/C=C(\C#N)C(N)=O)s3)cc21`, for which the inhibition was determined as 36% in experiment [1] and 33% in experiment [4]. In addition, the 50% inhibitory concentration (IC50) in experiment [2] and in experiment [3] was more than 10 µM in each case.
Take `N#CC(C#N)=Cc1ccc(-c2ccc(-c3ccc(N(c4ccccc4)c4ccccc4)cc3)c3nsnc23)s1`: the inhibition is 30% in experiment [1] and 15% in experiment [4]. Moreover, the concentration for half-maximal inhibition (IC50) in experiment [2] and in experiment [3] was more than 10 µM in each case.
